Test results: ChEMBL document CHEMBL4028805, “Phenylthiazole Antibacterial Agents Targeting Cell Wall Synthesis Exhibit Potent Activity in Vitro and in Vivo against Vancomycin-Resistant Enterococci” (J Med Chem, 2017)
Values after ≈ are worked out from the molar mass of the structure shown. Active and inactive are the calls of the source.

Experiments:
[1] = system: Enterococcus faecalis; assay: Inhibition of UPPP-mediated peptidoglycan biosynthesis in Enterococcus faecalis NR-31975 assessed as accumulation of UDP-N-acetylmuramyl-pentapeptide at 10 times MIC after 30 mins by HPLC-MS analysis
How it was run: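 Pellets boiled 30 min. UDP-N-acetylmuramyl-pentapeptide measured by HPLC-TOF MS on a phenyl column, 5–20% acetonitrile/0.1% formic acid gradient, positive ESI.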

[2] = system: Bacillus subtilis; assay: Antibacterial activity against Bacillus subtilis assessed as bending of cells at 5 times MIC after 2 hrs in presence of methylsulfonyl methane by phase contrast microscopic analysis; type: functional
How it was run: (§1)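 B. subtilis grown in LB at 37 °C to OD600 ~0.2, then treated at 5 × MIC with MSM for osmotic stabilisation. At 2 h, stained with FM 4-64 (1 μg/mL), DAPI (1 μg/mL) and SYTOX Green (1 μg/mL). Imaged by deconvolution fluorescence and phase contrast microscopy.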

[3] = system: Enterococcus faecalis; assay: Antibacterial activity against vancomycin-resistant Enterococcus faecalis clinical isolates after 18 to 22 hrs by broth microdilution method; type: functional
How it was run: (§2)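 CLSI broth microdilution against panels of enterococcal isolates. E. faecalis grown in TSB, E. faecium in BHI, 37 °C for 18–22 h. MIC is the lowest concentration without visible growth. MIC50 is the value inhibiting 50% of isolates in each group.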

[4] = system: Bacillus subtilis; assay: Antibacterial activity against Bacillus subtilis assessed as pool of membranes at 5 times MIC after 2 hrs in presence of methylsulfonyl methane by phase contrast microscopic analysis; type: functional; how it was run: as §1
[5] = system: Enterococcus faecalis; assay: Antibacterial activity against vancomycin-resistant Enterococcus faecalis HM-201 infected in Caenorhabditis elegans AU37 assessed as reduction in bacterial burden at 20 ug/ml after 18 hrs by CFU-based […] analysis relative to control; type: functional
How it was run: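 C. elegans AU37 adults infected on an E. faecalis HM-201 lawn for 2 h, washed in M9, 20–25 worms per well. Treated in triplicate with 20 μg/mL, with water as negative control. Worms washed, lysed with silicon carbide by vortexing, diluted serially and plated on TSA with 50 μg/mL gentamicin. CFU counted after 18 h at 37 °C and expressed as % reduction versus untreated worms.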

[6] = system: Bacillus subtilis; assay: Antibacterial activity against Bacillus subtilis assessed as misshapen cells at 5 times MIC after 2 hrs in presence of methylsulfonyl methane by phase contrast microscopic analysis; type: functional; how it was run: as §1
[7] = system: Enterococcus faecalis; assay: Antibacterial activity against Enterococcus faecalis clinical isolates after 18 to 22 hrs by broth microdilution method; type: functional; how it was run: as §2
[8] = system: Enterococcus faecium; assay: Antibacterial activity against vancomycin-resistant Enterococcus faecium clinical isolates after 18 to 22 hrs by broth microdilution method; type: functional; how it was run: as §2
[9] = system: Enterococcus faecalis; assay: Bactericidal activity against vancomycin-resistant Enterococcus faecalis clinical isolates after 18 to 22 hrs by broth microdilution method; type: functional
How it was run: (§3)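 MBC follows the broth microdilution MIC. 5 μL aliquots spotted onto TSA (E. faecalis) or BHI agar (E. faecium), incubated 37 °C for 18–22 h. MBC is the concentration giving >99% reduction in bacterial count. MBC50 is the value for 50% of isolates.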

[10] = system: Enterococcus faecium; assay: Bactericidal activity against Vancomycin-resistant Enterococcus faecium clinical isolates after 18 to 22 hrs by broth microdilution method; type: functional; how it was run: as §3
[11] = system: Enterococcus faecium; assay: Antibacterial activity against Enterococcus faecium clinical isolates after 18 to 22 hrs by broth microdilution method; type: functional
How it was run: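 Enterococcus faecium grown in BHI. MIC by CLSI broth microdilution, 37 °C for 18–22 h. Lowest concentration with no visible growth taken as MIC, reported as MIC50 across the isolates.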

[12] = system: Escherichia coli; assay: Antibacterial activity against Escherichia coli 1411 harboring delta-acrAB after 18 to 22 hrs in absence of colistin by broth microdilution method; type: functional
[13] = system: Enterococcus faecalis; assay: Antibacterial activity against vancomycin-resistant Enterococcus faecalis ATCC 51299 assessed as ratio of MIC after and before 6 serial passages measured after 18 hrs by broth microdillution method; type: functional
How it was run: (§4)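 Multi-step selection over 14 passages in two weeks. McFarland 0.5 inoculum diluted 1:300 in TSB (E. faecalis) or BHI (E. faecium) to 1 × 10^5 CFU/mL. Each passage reinoculated at ~5 × 10^5 CFU/mL from the sub-inhibitory well of the previous plate. Compounds serially diluted in triplicate, incubated ≥18 h at 37 °C, MIC read visually. Resistance defined as >4-fold MIC rise.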

[14] = system: Enterococcus faecalis; assay: Antibacterial activity against Enterococcus faecalis ATCC 31975 at 4 to 8 times MIC after 48 hrs by broth microdillution method; type: functional
How it was run: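 Single-step resistance selection. Cultures of 5 × 10^8 to 5 × 10^10 CFU/mL spread on TSA containing compound at 2×, 4× or 8× MIC and incubated aerobically at 37 °C for 48 h. Colony MICs rechecked by broth microdilution. Frequency calculated as resistant colonies per inoculum.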

[15] = Toxicity in Caenorhabditis elegans AU37 assessed as worm survival at 20 ug/ml after 24 hrs by microscopic analysis; details: AU37, caenorhabditis elegans
How it was run: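 Adult C. elegans AU37, 15–20 per well, exposed in triplicate to 10 or 20 μg/mL, with sterile water as negative control. Viability checked by microscopy. Result reported as percent viable worms after 24 h exposure.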

[16] = system: Enterococcus faecalis; assay: Bactericidal activity against vancomycin-resistant Enterococcus faecalis HM-201 at 4 times MIC after 2 hrs by time-kill assay; type: functional
How it was run: (§5)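 Late-log cells diluted to ~5 × 10^6 CFU/mL and exposed in triplicate to 4 × MIC, in TSB (E. faecalis HM-201) or BHI (E. faecium ATCC 700221) at 37 °C. Sampled at 0, 2, 4, 6, 8, 10, 12 and 24 h, diluted serially in PBS and plated on TSA or BHI agar. CFU/mL counted after 18–22 h. DMSO served as negative control.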

[17] = system: Acinetobacter baumannii; assay: Antibacterial activity against Acinetobacter baumanii ATCC 19606 after 18 to 22 hrs in absence of colistin by broth microdilution method; type: functional; details: ATCC 19606 = CIP 70.34 = JCM 6841
How it was run: (§6)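 Broth microdilution per CLSI guidelines. Gram-negatives grown in TSB. Each strain tested alone and again with colistin at ¼ × MIC to permeabilize the outer membrane. Plates incubated at 37 °C for 18–22 h. MIC read as the lowest concentration showing no visible growth.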

[18] = system: Escherichia coli; assay: Antibacterial activity against Escherichia coli O157:H7 ATCC 35150 after 18 to 22 hrs in absence of colistin by broth microdilution method; type: functional
[19] = system: Enterobacter cloacae; assay: Antibacterial activity against Enterobacter cloacae BAA-1154 after 18 to 22 hrs in absence of colistin by broth microdilution method; type: functional
[20] = system: Staphylococcus aureus; assay: Antibacterial against Methicillin-Resistant Staphylococcus aureus after 18 to 20 hrs by broth microdilution method; type: functional
[21] = system: Enterococcus faecium; assay: Bactericidal activity against Enterococcus faecium after 18 to 22 hrs by broth microdilution method; type: functional
How it was run: (§7)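 MBC determined after the broth microdilution MIC. 5 μL aliquots plated onto TSA (E. faecalis) or BHI agar (E. faecium) and incubated at 37 °C for 18–22 h. MBC is the concentration giving >99% reduction in cell count, reported as MBC50.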

[22] = system: Pseudomonas aeruginosa; assay: Antibacterial activity against Pseudomonas aeruginosa ATCC 15442 after 18 to 22 hrs in absence of colistin by broth microdilution method; type: functional
[23] = system: Enterococcus faecalis; assay: Synergistic antimicrobial activity against Enterococcus faecalis ATCC 49532 after 20 hrs in presence of ciprofloxacin by checkerboard assay; type: functional
How it was run: (§8)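 Checkerboard in TSB with a starting inoculum of 1×10^5 CFU/mL. Compound and antibiotic diluted from 2× or 4× MIC along perpendicular axes. Incubated 20 h at 37 °C. ΣFIC calculated: ≤0.5 synergy, >0.5 to <2 additive, 2–4 indifference, >4 antagonism.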

[24] = system: Escherichia coli; assay: Antibacterial activity against Escherichia coli O157:H7 ATCC 35150 after 18 to 22 hrs in presence of 1/4 times MIC colistin by broth microdilution method; type: functional
[25] = system: Pseudomonas aeruginosa; assay: Antibacterial activity against Pseudomonas aeruginosa ATCC 15442 after 18 to 22 hrs in presence of 1/4 times MIC colistin by broth microdilution method; type: functional; how it was run: as §6
[26] = system: Enterococcus faecium; assay: Bactericidal activity against vancomycin-resistant Enterococcus faecium ATCC 700221 at 4 times MIC after 4 hrs by time-kill assay; type: functional; how it was run: as §5
[27] = system: Enterobacter cloacae; assay: Antibacterial activity against Enterobacter cloacae BAA-1154 after 18 to 22 hrs in presence of 1/4 times MIC colistin by broth microdilution method; type: functional; how it was run: as §6
[28] = system: Enterococcus faecium; assay: Antibacterial activity against vancomycin-resistant Enterococcus faecium ATCC HM-968 after 14 serial passages measured after 18 hrs by broth microdillution method; type: functional; how it was run: as §4
[29] = system: HRT-18 cell line; assay: Cytotoxicity against human HRT18 cells assessed as reduction in cell viability at 20 ug/ml after 24 hrs by MTS assay; type: cell-based; details: hrt-18, 24 h
How it was run: (§9)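 HRT-18 cells maintained in RPMI-1640 with 10% fetal horse serum at 37 °C, 5% CO2. Exposed to 5, 10, 20 or 40 μg/mL for 2 or 24 h, then MTS added and absorbance read at 490 nm. Viability expressed relative to untreated cells, n ≥ 3, one-way ANOVA with Dunnett's test.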

[30] = system: Enterococcus faecalis; assay: Bactericidal activity against Enterococcus faecalis clinical isolates after 18 to 22 hrs by broth microdilution method; type: functional; how it was run: as §7
[31] = system: Enterococcus faecalis; assay: Synergistic antimicrobial activity against Enterococcus faecalis ATCC 49533 after 20 hrs in presence of ciprofloxacin by checkerboard assay; type: functional; how it was run: as §8
[32] = system: Enterococcus faecium; assay: Antibacterial activity against vancomycin-resistant Enterococcus faecium ATCC 700221 after 18 to 22 hrs in absence of colistin by broth microdilution method; type: functional
[33] = system: Acinetobacter baumannii; assay: Antibacterial activity against Acinetobacter baumanii ATCC 19606 after 18 to 22 hrs in presence of 1/4 times MIC colistin by broth microdilution method; type: functional; details: ATCC 19606 = CIP 70.34 = JCM 6841; how it was run: as §6
[34] = system: HRT-18 cell line; assay: Cytotoxicity against human HRT18 cells assessed as reduction in cell viability up to 40 ug/ml after 2 hrs by MTS assay; type: cell-based; details: hrt-18, 2 h; how it was run: as §9
[35] = system: HRT-18 cell line; assay: Cytotoxicity against human HRT18 cells assessed as reduction in cell viability at 40 ug/ml after 24 hrs by MTS assay; type: cell-based; details: hrt-18, 24 h; how it was run: as §9
[36] = system: Klebsiella pneumoniae; assay: Antibacterial activity against Klebsiella pneumoniae BAA-1706 after 18 to 22 hrs in presence of 1/4 times MIC colistin by broth microdilution method; type: functional; how it was run: as §6
[37] = system: Klebsiella pneumoniae; assay: Antibacterial activity against Klebsiella pneumoniae BAA-1706 after 18 to 22 hrs in absence of colistin by broth microdilution method; type: functional

CN[C@H](CC(C)C)C(=O)N[C@H]1C(=O)N[C@@H](CC(N)=O)C(=O)N[C@H]2C(=O)N[C@H]3C(=O)N[C@H](C(=O)N[C@H](C(=O)O)c4cc(O)cc(O)c4-c4cc3ccc4O)[C@H](O)c3ccc(c(Cl)c3)Oc3cc2cc(c3O[C@@H]2O[C@H](CO)[C@@H](O)[C@H](O)[C@H]2O[C@H]2C[C@](C)(N)[C@H](O)[C@H](C)O2)Oc2ccc(cc2Cl)[C@H]1O [VANCOMYCIN]
inhibition [1]: Active | Activity [2]: Active | MIC50 [3]: > 64 µg/mL | Activity [4]: Active | Activity [5]: inactive | Activity [6]: Active | MIC50 [7]: 1 µg/mL (≈ 0.69 µM) | MIC50 [8]: > 64 µg/mL | MBC50 [9]: >64 µg/mL | MBC50 [10]: >64 µg/mL | MIC50 [11]: 1 µg/mL (≈ 0.69 µM)

CCCCC#Cc1ccc(-c2nc(C)c(/C(C)=N/NC(=N)N)s2)cc1
MIC [12]: 8 µg/mL (≈ 22.6 µM) | Ratio [13]: 1 | MIC50 [3]: 4 µg/mL (≈ 11.3 µM) | Activity [14]: Active | Activity [5]: 94% | survival at 24 h, 20 ug/ml [15]: 90% | Activity [16]: Active | MIC [17]: 8 µg/mL (≈ 22.6 µM) | MIC50 [7]: 8 µg/mL (≈ 22.6 µM) | MIC [18]: > 128 µg/mL | MIC [19]: > 128 µg/mL | MIC [20]: 1.3 to 5.6 µg/mL (≈ 3.68 to 15.8 µM) | MBC50 [21]: 4 µg/mL (≈ 11.3 µM) | MIC [22]: > 128 µg/mL | fractional inhibitory concentration index (FICI) [23]: 0.63 - 1 | MIC [24]: 1 µg/mL | MIC [25]: 1 µg/mL | Activity [26]: Active | MIC [27]: 1 µg/mL | Activity [28]: Active | MBC50 [9]: 4 µg/mL (≈ 11.3 µM) | Activity [29]: Non-Toxic | MBC50 [10]: 4 µg/mL (≈ 11.3 µM) | MBC50 [30]: 8 µg/mL (≈ 22.6 µM) | fractional inhibitory concentration index (FICI) [31]: 0.63 - 1 | MIC [32]: 0.5 µg/mL (≈ 1.41 µM) | MIC [33]: 1 µg/mL | MIC50 [11]: 4 µg/mL (≈ 11.3 µM) | Activity [34]: Non-Toxic | Activity [35]: Toxic | MIC [36]: 1 µg/mL | MIC [37]: > 128 µg/mL
